Measurements reported in ChEMBL document CHEMBL3124865, “Sulfur rich 2-mercaptobenzothiazole and 1,2,3-triazole conjugates as novel antitubercular agents” (2014).
Converted amounts (≈) assume the structure as drawn.

What follows are compounds tested on Mycobacterium tuberculosis (assay: Bactericidal activity against Mycobacterium tuberculosis H37Rv after 20 days). Conditions: 480 h.
Assay type: functional
In short: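 After the microdilution MIC run, 0.02 mL of H37Rv suspension from wells at MIC and higher concentrations was plated on 7H10 agar (7H11 also named). Viable counts were taken after 20 days at 37 °C. MBC is the lowest concentration that cut viable counts by at least 99% versus compound-free wells.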

For `Clc1cccc(-n2cc(CSc3nc4ccccc4s3)nn2)c1`, which MBC is on record?
Its MBC is > 64 µg/mL.

With `O=[N+]([O-])c1ccc(-n2cc(CSc3nc4ccccc4s3)nn2)cc1` as the compound, how does the MBC read?
The MBC was 32 µg/mL (≈ 86.6 µM).

With `O=[N+]([O-])c1cccc(-n2cc(CSc3nc4ccccc4s3)nn2)c1` as the compound, how does the MBC read?
Its MBC is 64 µg/mL (≈ 173 µM).

`CC1(C)O[C@H]2OC(Cn3cc(CSc4nc5ccccc5s4)nn3)[C@@H]3OC(C)(C)O[C@@H]3[C@@H]2O1` (stereo partly drawn) was tested. Which MBC did it give?
Its MBC is 32 µg/mL (≈ 65.2 µM).

Each compound was assayed on Mycobacterium tuberculosis (assay: Antimycobacterial activity against Mycobacterium tuberculosis H37Rv after 2 to 3 weeks by broth microdilution assay). Conditions: not given.
Assay type: functional
In short: (§1)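 M. tuberculosis H37Rv in broth microdilution. Compounds were first screened at one fixed concentration in triplicate, and actives went on to MIC determination. Plates were incubated 2–3 weeks at 37 °C in a CO₂ incubator. MIC was read visually as the absence of growth turbidity.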

How did the MIC turn out when `O=C(CSc1nc2ccccc2s1)N1CCOCC1` was run?
The MIC was < 128 µg/mL.

For `O=C(CSc1nc2ccccc2s1)N1CCCCC1`, which MIC is on record?
Its MIC is < 128 µg/mL.

For `O=C(C(=O)N1CCCC1)c1c[nH]c2ccccc12`, which MIC is on record?
The MIC was < 128 µg/mL.

Which MIC does the source give for `Clc1ccccc1-n1cc(CSc2nc3ccccc3s2)nn1` here?
The MIC was 16 µg/mL (≈ 44.6 µM).

How did the MIC turn out when `Clc1cccc(-n2cc(CSc3nc4ccccc4s3)nn2)c1` was run?
Its MIC is 8 µg/mL (≈ 22.3 µM).

With `Clc1ccc(-n2cc(CSc3nc4ccccc4s3)nn2)cc1` as the compound, how does the MIC read?
The MIC was < 128 µg/mL.

Which MIC does the source give for `Fc1ccc(-n2cc(CSc3nc4ccccc4s3)nn2)cc1` here?
Its MIC is < 128 µg/mL.

For `Brc1ccc(-n2cc(CSc3nc4ccccc4s3)nn2)cc1`, which MIC is on record?
The MIC was 16 µg/mL (≈ 39.7 µM).

For `O=[N+]([O-])c1ccc(-n2cc(CSc3nc4ccccc4s3)nn2)cc1`, which MIC is on record?
The MIC was 8 µg/mL (≈ 21.7 µM).

`O=[N+]([O-])c1cccc(-n2cc(CSc3nc4ccccc4s3)nn2)c1` was tested. Which MIC did it give?
The MIC was 8 µg/mL (≈ 21.7 µM).

For `Cc1ccccc1-n1cc(CSc2nc3ccccc3s2)nn1`, which MIC is on record?
The MIC was < 128 µg/mL.

For `CCOc1ccc(-n2cc(CSc3nc4ccccc4s3)nn2)cc1`, which MIC is on record?
The MIC was < 128 µg/mL.

For `c1ccc(-n2cc(CSc3nc4ccccc4s3)nn2)cc1`, which MIC is on record?
Its MIC is < 128 µg/mL.

With `c1cncc(-n2cc(CSc3nc4ccccc4s3)nn2)c1` as the compound, how does the MIC read?
The MIC was 16 µg/mL (≈ 49.2 µM).

For `CC1(C)O[C@H]2OC(Cn3cc(CSc4nc5ccccc5s4)nn3)[C@@H]3OC(C)(C)O[C@@H]3[C@@H]2O1` (stereo partly drawn), which MIC is on record?
The MIC was 8 µg/mL (≈ 16.3 µM).

`CC1(C)OCC(Cn2cc(CSc3nc4ccccc4s3)nn2)O1` (stereo not drawn) was tested. Which MIC did it give?
The MIC was < 128 µg/mL.

With `CN1CCN(C(=O)C(=O)c2c[nH]c3ccccc23)CC1` as the compound, how does the MIC read?
Its MIC is < 128 µg/mL.

How did the MIC turn out when `O=C(C(=O)N1CCSCC1)c1c[nH]c2ccccc12` was run?
The MIC was < 128 µg/mL.

`O=C(NN1CCOCC1)C(=O)c1c[nH]c2ccccc12` was tested. Which MIC did it give?
The MIC was < 128 µg/mL.

How did the MIC turn out when `O=C(NNC(=O)c1ccncc1)C(=O)c1c[nH]c2ccccc12` was run?
Its MIC is 64 µg/mL (≈ 208 µM).

How did the MIC turn out when `O=C(CSc1nc2ccccc2s1)N1CCCC1` was run?
Its MIC is < 128 µg/mL.

For `CN1CCN(C(=O)CSc2nc3ccccc3s2)CC1`, which MIC is on record?
Its MIC is < 128 µg/mL.

For `O=C(CSc1nc2ccccc2s1)N1CCSCC1`, which MIC is on record?
The MIC was 64 µg/mL (≈ 206 µM).

Which MIC does the source give for `O=C(CSc1nc2ccccc2s1)NN1CCOCC1` here?
Its MIC is < 128 µg/mL.

Which MIC does the source give for `O=C(CSc1nc2ccccc2s1)Nc1ccc(F)cc1` here?
The MIC was 64 µg/mL (≈ 201 µM).

`O=C(CSc1nc2ccccc2s1)Nc1ccc(Br)cc1` was tested. Which MIC did it give?
The MIC was < 128 µg/mL.

With `O=C(CSc1nc2ccccc2s1)Nc1ccccn1` as the compound, how does the MIC read?
The MIC was 64 µg/mL (≈ 212 µM).

With `O=C(CSc1nc2ccccc2s1)NCc1ccc(F)cc1` as the compound, how does the MIC read?
Its MIC is < 128 µg/mL.

How did the MIC turn out when `O=C(CSc1nc2ccccc2s1)NNC(=O)c1ccncc1` was run?
Its MIC is < 128 µg/mL.

`O=C(C(=O)N1CCOCC1)c1c[nH]c2ccccc12` was tested. Which MIC did it give?
Its MIC is < 128 µg/mL.

Which MIC does the source give for `O=C(C(=O)N1CCCCC1)c1c[nH]c2ccccc12` here?
Its MIC is < 128 µg/mL.

Which MIC does the source give for `NNC(=O)c1ccncc1` [ISONIAZID] here?
The MIC was 0.125 µg/mL (≈ 0.911 µM).

How did the MIC turn out when `CO[C@H]1/C=C/O[C@@]2(C)Oc3c(C)c(O)c4c(O)c(c(/C=N/N5CCN(C)CC5)c(O)c4c3C2=O)NC(=O)/C(C)=C\C=C\[C@H](C)[C@H](O)[C@@H](C)[C@@H](O)[C@@H](C)[C@H](OC(C)=O)[C@@H]1C` [RIFAMPIN] was run?
The MIC was 0.06 µg/mL (≈ 0.0729 µM).

What follows are compounds tested on Mycobacterium tuberculosis (assay: Antimycobacterial activity against Mycobacterium tuberculosis). Conditions: not given.
Assay type: functional
In short: as §1

With `CC1COC2(CCN(c3nc(=O)c4cc(C(F)(F)F)cc([N+](=O)[O-])c4s3)CC2)O1` (stereo not drawn) as the compound, how does the MIC read?
The MIC was 0.001 µg/mL (≈ 0.00232 µM).
